ChEMBL document CHEMBL1145084, “Polymer-assisted solution-phase library synthesis and crystal structure of alpha-ketothiazoles as tissue factor VIIa inhibitors” (J Med Chem, 2003)

Tests used:
Coagulation factor X = Coagulation factor X (Homo sapiens, UniProt P00742); experiment: Inhibitory activity against coagulation factor X.
Summary of the method: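 Human Factor Xa (0.3 nM) with chromogenic substrate S-2765 (0.15 mM) in 50 mM Tris-HCl pH 8.0, 100 mM NaCl, 0.1% BSA. A405 background read taken at once, then 60 min at room temperature, then p-nitroaniline release rate at 405 nm. Duplicates at seven concentrations; % inhibition versus control; IC50 from four-parameter logistic fit, averaged over the duplicates.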

Coagulation factor VII = biological target: T1, Coagulation factor VII (Homo sapiens, UniProt P08709); experiment: Inhibitory activity against tissue coagulation factor VII.
T1 sequence (P08709 whole entry): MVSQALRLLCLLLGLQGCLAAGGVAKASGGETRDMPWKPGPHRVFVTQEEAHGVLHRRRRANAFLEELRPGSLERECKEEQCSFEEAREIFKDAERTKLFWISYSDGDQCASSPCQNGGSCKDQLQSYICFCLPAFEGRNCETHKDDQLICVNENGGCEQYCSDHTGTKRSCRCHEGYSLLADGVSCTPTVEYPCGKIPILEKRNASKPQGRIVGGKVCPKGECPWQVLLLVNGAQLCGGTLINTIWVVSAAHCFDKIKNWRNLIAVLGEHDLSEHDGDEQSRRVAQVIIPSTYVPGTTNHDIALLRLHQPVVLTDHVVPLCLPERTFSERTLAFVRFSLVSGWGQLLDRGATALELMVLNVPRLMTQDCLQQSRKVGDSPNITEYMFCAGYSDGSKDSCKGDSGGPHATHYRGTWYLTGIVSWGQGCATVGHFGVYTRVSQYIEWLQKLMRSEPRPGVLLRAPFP
Summary of the method: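 Complex of recombinant soluble tissue factor (100 nM) and recombinant human Factor VIIa (2 nM). Substrate N-methylsulfonyl-D-Phe-Gly-Arg-p-nitroaniline at 0.4 mM in 5 mM CaCl2, 50 mM Tris-HCl pH 8.0, 100 mM NaCl, 0.1% BSA. Background A405 read first; after 60 min at room temperature, hydrolysis rate read at 405 nm. Duplicates at seven concentrations; IC50 is the duplicate average.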

Prothrombin = Prothrombin (Homo sapiens, UniProt P00734); experiment: Inhibitory activity against thrombin (IIa).
Summary of the method: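 Human thrombin (0.28 nM) with H-D-Phe-Pip-Arg-p-nitroaniline (0.06 mM) in 50 mM Tris-HCl pH 8.0, 100 mM NaCl, 0.1% BSA. Immediate background read at 405 nm, then 60 min at room temperature before measuring p-nitroaniline release rate at 405 nm. Seven concentrations in duplicate; % inhibition versus control; IC50 by four-parameter logistic regression.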

[1] = biological target: Thrombin and coagulation factor VII (Homo sapiens) (UniProt P00734+P08709); experiment: Selectivity for coagulation factor VIIa over thrombin IIa.; type: protein assay

Sequence of Coagulation factor X (P00742 41-179 limits assumed): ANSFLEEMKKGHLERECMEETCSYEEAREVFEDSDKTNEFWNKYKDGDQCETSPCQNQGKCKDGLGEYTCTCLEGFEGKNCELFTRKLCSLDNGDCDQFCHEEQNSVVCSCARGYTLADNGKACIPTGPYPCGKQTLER
Sequence of Coagulation factor X (P00742 235-488 limits assumed): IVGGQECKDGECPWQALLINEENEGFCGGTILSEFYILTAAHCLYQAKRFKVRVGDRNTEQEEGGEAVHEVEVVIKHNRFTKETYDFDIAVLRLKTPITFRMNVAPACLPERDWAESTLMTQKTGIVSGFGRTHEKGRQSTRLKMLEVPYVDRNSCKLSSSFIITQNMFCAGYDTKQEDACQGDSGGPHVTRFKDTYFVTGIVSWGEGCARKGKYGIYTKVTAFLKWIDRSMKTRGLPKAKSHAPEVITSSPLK

IC50 (Coagulation factor X) | IC50 (Coagulation factor VII) | IC50 (Prothrombin) | Selectivity [1] | SMILES
500 nM | 1560 nM | 6300 nM | 4 | N=C(N)NCCC[C@H](NC(=O)[C@H](Cc1ccc(I)cc1)NC(=O)[C@@H](Cc1ccccc1)NS(=O)(=O)Cc1ccccc1)C(=O)c1nccs1
380 nM | 760 nM | 3190 nM | 4 | N=C(N)NCCC[C@H](NC(=O)[C@H](Cc1ccc(Br)cc1)NC(=O)[C@@H](Cc1ccccc1)NS(=O)(=O)Cc1ccccc1)C(=O)c1nccs1
310 nM | 1530 nM | 9890 nM | 6 | N=C(N)NCCC[C@H](NC(=O)[C@H](COCc1ccccc1)NC(=O)[C@@H](Cc1ccccc1)NS(=O)(=O)Cc1ccccc1)C(=O)c1nccs1
2400 nM | 9970 nM | 9920 nM | 1 | N=C(N)NCCC[C@H](NC(=O)[C@H](Cc1cn(Cc2ccccc2)cn1)NC(=O)[C@@H](Cc1ccccc1)NS(=O)(=O)Cc1ccccc1)C(=O)c1nccs1
3140 nM | 17800 nM | 11200 nM | 1 | N=C(N)NCCC[C@H](NC(=O)[C@H](Cc1ccc(-c2ccccc2)cc1)NC(=O)[C@@H](Cc1ccccc1)NS(=O)(=O)Cc1ccccc1)C(=O)c1nccs1
1070 nM | 1830 nM | 1680 nM | 1 | N=C(N)NCCC[C@H](NC(=O)[C@H](Cc1cccc(-c2ccccc2)c1)NC(=O)[C@@H](Cc1ccccc1)NS(=O)(=O)Cc1ccccc1)C(=O)c1nccs1
540 nM | 900 nM | 10400 nM | 12 | N=C(N)NCCC[C@H](NC(=O)[C@H](CCc1ccccc1)NC(=O)[C@@H](Cc1ccccc1)NS(=O)(=O)Cc1ccccc1)C(=O)c1nccs1
1800 nM | 5600 nM | > 30000 nM | > 5 | N=C(N)NCCC[C@H](NC(=O)[C@H](Cc1cccc2ccccc12)NC(=O)[C@@H](Cc1ccccc1)NS(=O)(=O)Cc1ccccc1)C(=O)c1nccs1
610 nM | 680 nM | 3420 nM | 5 | N=C(N)NCCC[C@H](NC(=O)[C@H](Cc1ccc(Cl)cc1)NC(=O)[C@@H](Cc1ccccc1)NS(=O)(=O)Cc1ccccc1)C(=O)c1nccs1
150 nM | 500 nM | 15400 nM | 3 | N=C(N)NCCC[C@H](NC(=O)[C@H](Cc1csc2ccccc12)NC(=O)[C@@H](Cc1ccccc1)NS(=O)(=O)Cc1ccccc1)C(=O)c1nccs1
770 nM | 1950 nM | 2400 nM | 1 | N=C(N)NCCC[C@H](NC(=O)[C@H](Cc1ccc2ccccc2c1)NC(=O)[C@@H](Cc1ccccc1)NS(=O)(=O)Cc1ccccc1)C(=O)c1nccs1
185 nM | 170 nM | 3150 nM | 19 | N=C(N)NCCC[C@H](NC(=O)[C@H](Cc1ccc(F)cc1)NC(=O)[C@@H](Cc1ccccc1)NS(=O)(=O)Cc1ccccc1)C(=O)c1nccs1

Second part, the compound before the results:

SMILES | IC50 (Coagulation factor X) | IC50 (Coagulation factor VII) | IC50 (Prothrombin) | Selectivity [1]
CN(C)CCCC[C@H](NC(=O)[C@@H](Cc1ccccc1)NS(=O)(=O)Cc1ccccc1)C(=O)N[C@@H](CCCNC(=N)N)C(=O)c1nccs1 | 1700 nM | 2820 nM | 15400 nM | –
N=C(N)NCCC[C@H](NC(=O)[C@H](Cc1cc(F)cc(F)c1)NC(=O)[C@@H](Cc1ccccc1)NS(=O)(=O)Cc1ccccc1)C(=O)c1nccs1 | 180 nM | 190 nM | 6820 nM | 36
N=C(N)NCCC[C@H](NC(=O)[C@H](CC1CC1)NC(=O)[C@@H](Cc1ccccc1)NS(=O)(=O)Cc1ccccc1)C(=O)c1nccs1 | 2120 nM | 820 nM | 9200 nM | 11
CC(=O)Nc1ccc(C[C@H](NC(=O)[C@@H](Cc2ccccc2)NS(=O)(=O)Cc2ccccc2)C(=O)N[C@@H](CCCNC(=N)N)C(=O)c2nccs2)cc1 | 300 nM | 570 nM | 4590 nM | –
N=C(N)NCCC[C@H](NC(=O)[C@H](CC1CCCCC1)NC(=O)[C@@H](Cc1ccccc1)NS(=O)(=O)Cc1ccccc1)C(=O)c1nccs1 | 2700 nM | 3300 nM | 24200 nM | 7
Cc1cccc(C)c1C[C@H](NC(=O)[C@@H](Cc1ccccc1)NS(=O)(=O)Cc1ccccc1)C(=O)N[C@@H](CCCN=C(N)N)C(=O)c1nccs1 | 2770 nM | 700 nM | 28100 nM | 40
N=C(N)NCCC[C@H](NC(=O)[C@H](CO)NC(=O)[C@@H](Cc1ccccc1)NS(=O)(=O)Cc1ccccc1)C(=O)c1nccs1 | 240 nM | 110 nM | 40 nM | 0.4
NC(N)=NCCC[C@H](NC(=O)[C@H](Cc1ccc([N+](=O)[O-])cc1)NC(=O)[C@@H](Cc1ccccc1)NS(=O)(=O)Cc1ccccc1)C(=O)c1nccs1 | 2180 nM | 5880 nM | > 30000 nM | –
N=C(N)NCCC[C@H](NC(=O)[C@H](CC(=O)OC1CCCCC1)NC(=O)[C@@H](Cc1ccccc1)NS(=O)(=O)Cc1ccccc1)C(=O)c1nccs1 | 1250 nM | 3180 nM | 4990 nM | 2
CC(C)(C)C[C@H](NC(=O)[C@@H](Cc1ccccc1)NS(=O)(=O)Cc1ccccc1)C(=O)N[C@@H](CCCNC(=N)N)C(=O)c1nccs1 | 1030 nM | 700 nM | 440 nM | –
N=C(N)NCCC[C@H](NC(=O)[C@H](Cc1cc(F)c(F)c(F)c1)NC(=O)[C@@H](Cc1ccccc1)NS(=O)(=O)Cc1ccccc1)C(=O)c1nccs1 | 250 nM | 200 nM | – | –
Cc1ccc(C[C@H](NC(=O)[C@@H](Cc2ccccc2)NS(=O)(=O)Cc2ccccc2)C(=O)N[C@@H](CCCN=C(N)N)C(=O)c2nccs2)cc1 | 570 nM | 1290 nM | 7480 nM | 6
CS(=O)(=O)CC[C@H](NC(=O)[C@@H](Cc1ccccc1)NS(=O)(=O)Cc1ccccc1)C(=O)N[C@@H](CCCN=C(N)N)C(=O)c1nccs1 | 2000 nM | 13700 nM | 12900 nM | 1
